# Data: ChEMBL document CHEMBL3865847, “The synthesis and biological evaluation of alkyl and benzyl naphthyridinium analogs of eupolauridine as potential antimicrobial and cytotoxic agents” (Bioorg Med Chem, 2016)
# Key:
# Aspergillus fumigatus = assay: Antimicrobial activity against Aspergillus fumigatus ATCC 26934; assay type: functional
# In short: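 Aspergillus fumigatus spores released by scraping a slant, used on assay day, in mycophil broth. Broth microdilution in 96-well plates, highest final DMSO 2.5%, incubated at 30 °C. Growth read as absorbance at 630 nm versus controls. MIC is the lowest tested concentration giving 80% growth inhibition; IC50 (50% inhibition) comes from concentration versus % growth plots.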
# [1] = Inhibition of Candida albicans DNA topoisomerase 1 using pHOT1 as substrate after 30 mins by agarose gel electrophoresis
# In short: (§1)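 Relaxation of supercoiled to relaxed DNA by TopoI measured with a commercial TopoI drug kit following kit protocol. IC50 calculated from dose-response curves of % inhibition versus concentration.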
# Pseudomonas aeruginosa = assay: Antimicrobial activity against Pseudomonas aeruginosa ATCC 15442; assay type: functional
# In short: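 Pseudomonas grown 24 h in trypticase soy broth, diluted 1:50. Combined with diluted samples in 96-well plates, top final concentration 50 µg/mL (≤2.5% DMSO), 37 °C incubation. Growth read at 630 nm. MIC is the lowest tested concentration inhibiting 80% of growth versus controls; IC50 from concentration versus % growth graphs.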
# Candida albicans = assay: Antimicrobial activity against Candida albicans B311; assay type: functional
# In short: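 Cultured in Sabouraud dextrose broth 24 h, counted by hemocytometer, diluted to 10,000 CFU/mL. Added to serially diluted samples in 96-well plates, top final concentration 50 µg/mL (≤2.5% DMSO), incubated 37 °C. Growth by A630. MIC is the lowest concentration giving 80% inhibition against controls; IC50 from concentration versus % growth plots.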
# DNA topoisomerase 1 = target: T1, DNA topoisomerase 1 (Homo sapiens, UniProt P11387); assay: Inhibition of human DNA topoisomerase 1 using pHOT1 as substrate after 30 mins by agarose gel electrophoresis; in short: as §1
# T1 sequence (P11387 whole entry): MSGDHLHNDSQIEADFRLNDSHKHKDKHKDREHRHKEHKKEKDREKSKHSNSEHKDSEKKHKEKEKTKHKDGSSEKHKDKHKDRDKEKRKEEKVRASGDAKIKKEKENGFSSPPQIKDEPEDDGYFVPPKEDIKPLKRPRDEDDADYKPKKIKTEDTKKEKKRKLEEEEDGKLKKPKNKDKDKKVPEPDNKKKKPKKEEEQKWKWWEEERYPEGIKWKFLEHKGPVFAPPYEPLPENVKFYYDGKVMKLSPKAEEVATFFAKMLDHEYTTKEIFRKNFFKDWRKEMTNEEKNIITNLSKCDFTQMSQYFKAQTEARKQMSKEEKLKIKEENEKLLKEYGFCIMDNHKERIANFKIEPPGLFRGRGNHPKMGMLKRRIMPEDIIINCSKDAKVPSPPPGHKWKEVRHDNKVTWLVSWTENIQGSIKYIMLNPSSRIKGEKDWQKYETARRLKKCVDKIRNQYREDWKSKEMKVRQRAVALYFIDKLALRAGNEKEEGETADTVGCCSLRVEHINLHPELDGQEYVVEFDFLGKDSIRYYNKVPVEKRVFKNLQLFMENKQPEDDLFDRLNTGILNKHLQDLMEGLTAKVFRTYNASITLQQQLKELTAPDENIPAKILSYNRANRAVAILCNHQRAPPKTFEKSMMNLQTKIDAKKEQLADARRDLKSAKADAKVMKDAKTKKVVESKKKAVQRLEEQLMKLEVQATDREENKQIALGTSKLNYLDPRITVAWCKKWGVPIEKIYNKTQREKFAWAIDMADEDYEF
# [2] = Cytotoxicity against African green monkey Vero cells assessed as cell growth inhibition after 48 hrs by neutral red dye based assay; assay type: toxicity, Chlorocebus sabaeus
# In short: (§2)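 Cells kept in RPMI-1640 with 10% bovine serum and 60 µg/mL amikacin, 37 °C, 5% CO2. Seeded at 25,000 cells/well, left 24 h to adhere. Samples diluted in RPMI added, highest final concentration 10 µg/mL. Growth measured by neutral red uptake after 48 h exposure.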
# [3] = Selectivity index, ratio of IC50 for human DNA topoisomerase 1 to IC50 for Candida albicans DNA topoisomerase 1
# Cryptococcus neoformans = assay: Antimicrobial activity against Cryptococcus neoformans ATCC 52657; assay type: functional
# In short: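 Grown in mycophil broth 72 h, hemocytometer-counted, diluted to 200,000 CFU/mL. Exposed to diluted samples in 96-well plates, maximum final 50 µg/mL (DMSO up to 2.5%), incubated 30 °C. A630 readout. MIC is the lowest concentration inhibiting 80% of growth versus controls; IC50 read from concentration versus % growth graphs.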
# [4] = Cytotoxicity against human SKOV3 cells assessed as cell growth inhibition after 48 hrs by neutral red dye based assay; assay type: functional; details: SK-OV-3, 48 h; in short: as §2
# [5] = Cytotoxicity against human KB cells assessed as cell growth inhibition after 48 hrs by neutral red dye based assay; assay type: functional; in short: as §2
# [6] = Cytotoxicity against human BT549 cells assessed as cell growth inhibition after 48 hrs by neutral red dye based assay; assay type: functional; details: BT-549, 48 h; in short: as §2
# Plasmodium falciparum = assay: Antimalarial activity against Plasmodium falciparum D6 infected in RBC after 48 hrs by lactate dehydrogenase assay; assay type: functional; details: D6, 48 h
# In short: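 Parasites grown in A+ human erythrocytes in RPMI 1640 with 10% A+ human serum, 25 mM HEPES, 27 mM bicarbonate, 60 µg/mL amikacin, 37 °C under 90% N2/5% O2/5% CO2. Infected cells exposed 48 h in microtiter wells, highest concentration 4.8 µg/mL. Growth read by Malstat reagent (parasite LDH) with nitro blue tetrazolium reduction, absorbance 630 nm.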
# Staphylococcus aureus [7] = assay: Antimicrobial activity against Staphylococcus aureus ATCC 6538; assay type: functional
# In short: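 Staphylococcus aureus grown 24 h in Eugon broth, diluted 1:50 in broth, added to serially diluted samples in 96-well plates (highest final DMSO 2.5%), incubated at 37 °C. Growth measured at 630 nm versus controls. MIC is the lowest concentration inhibiting 80% of growth; IC50 (50% inhibition) comes from concentration versus % growth plots.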
# [8] = test system: Mycobacterium intracellulare; assay: Antimicrobial activity against Mycobacterium intracellulare ATCC 23068; assay type: functional
# In short: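 Mycobacterium grown 72 h in Middlebrook medium with OADC supplement, diluted 1:30 in broth. Incubated at 37 °C with diluted samples in 96-well plates, highest final 50 µg/mL, DMSO at most 2.5%. Absorbance at 630 nm. MIC = lowest concentration with 80% growth inhibition relative to controls; IC50 from concentration versus % growth plots.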
# [9] = Cytotoxicity against human SK-MEL cells assessed as cell growth inhibition after 48 hrs by neutral red dye based assay; assay type: functional; in short: as §2
# Staphylococcus aureus [10] = assay: Antimicrobial activity against methicillin-resistant Staphylococcus aureus; assay type: functional
# In short: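 MRSA precultured 24 h, diluted 1:50 in broth, added to serially diluted samples in 96-well plates (highest final DMSO 2.5%), incubated at 37 °C. Growth measured as absorbance at 630 nm versus controls. MIC is the lowest concentration giving 80% inhibition; IC50 (50% inhibition) is read from concentration versus % growth plots.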
SMILES,MIC80 (Aspergillus fumigatus) [µg/mL],IC50 [1] [µg/mL],IC50 (Pseudomonas aeruginosa) [µg/mL],IC50 (Candida albicans) [µg/mL],MIC80 (Candida albicans) [µg/mL],IC50 (DNA topoisomerase 1) [µM],IC50 at 48 h [2] [µg/mL],Ratio IC50 [3],IC50 (Cryptococcus neoformans) [µg/mL],MIC80 (Cryptococcus neoformans) [µg/mL],IC50 [4] [µg/mL],IC50 [5] [µg/mL],IC50 [6] [µg/mL],IC50 (Plasmodium falciparum) [µg/mL],IC50 (Staphylococcus aureus [7]) [µg/mL],MIC80 [8] [µg/mL],IC50 [9] [µg/mL],IC50 (Staphylococcus aureus [10]) [µg/mL]
c1ccc2c(c1)-c1nccc3ccnc-2c13 [EUPOLAURIDINE],2,6.5,5,5.25,12.5,20.6,> 10,1.55,4.8,25,> 10,–,–,–,–,–,–,–
FC(F)(F)c1ccc(C[n+]2ccc3ccnc4c3c2-c2ccccc2-4)cc1.[Br-],–,30,27,6.5,12.5,69.9,6.4,0.97,0.57,3.12,0.08,0.54,0.79,0.0085,30,50,0.78,–
C[C@@H]1[C@H](O)[C@@H](C)/C=C/C=C/C=C/C=C/C=C/C=C/C=C/[C@H](O[C@@H]2O[C@H](C)[C@@H](O)[C@H](N)[C@@H]2O)C[C@@H]2O[C@](O)(C[C@@H](O)C[C@@H](O)[C@H](O)CC[C@@H](O)C[C@@H](O)CC(=O)O[C@H]1C)C[C@H](O)[C@H]2C(=O)O [AMPHOTERICIN B],1.25,–,–,–,0.156,–,–,–,–,0.078,–,–,–,–,–,–,–,–
CC[n+]1c2c3c(nc(-c4ccccc4)cc3c3ccccc31)-c1ccccc1-2.[Br-],–,< 6,2,0.04,0.098,< 13.7,7.8,–,0.17,0.39,4,6.5,8,–,2,10,1.3,2
